Data from ChEMBL document CHEMBL3259755, “Synthesis, antinociceptive activity and pharmacokinetic profiles of nicorandil and its isomers” (Bioorg Med Chem, 2014).
Activity calls are given as the source filed them.

What was measured:
Mus musculus [1] = test: Antinociceptive activity in Swiss mouse assessed as inhibition of formaldehyde-induced nociceptive response in right hind paw at 50 to 150 mg/kg, po administered 5 mins followed by formaldehyde challenge measured over 5 mins; type: functional, organism-based
How it was run: (§1)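 Female Swiss mice received compound p.o. (50, 100 or 150 mg/kg in 0.5% CMC) 5 min before s.c. injection of 0.92% formaldehyde (20 µL) into the right hindpaw. Licking time was recorded at 0–5 min and 15–30 min; n = 9. ANOVA with Newman–Keuls.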

Mus musculus [2] = test: Antinociceptive activity in Swiss mouse assessed as inhibition of formaldehyde-induced nociceptive response in right hind paw at 50 to 150 mg/kg, po administered 5 mins followed by formaldehyde challenge measured for 15 to 30 mins; type: functional, organism-based; how it was run: as §1
[3] = Half life in Swiss mouse at 100 mg/kg, po by LC-MS/MS analysis; type: ADME, organism-based; design: dose 100 mg/kg, route oral; settings: in vivo
How it was run: (§2)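 Female Swiss mice (25–30 g), fasted 12 h, given 100 mg/kg p.o. as a suspension in 0.5% CMC (4 mL/kg). Heparinized blood was centrifuged and plasma stored at −70 °C. Plasma was run by LC–MS/MS on a C18 column with methanol/2 mM ammonium acetate + 0.03% formic acid (33:67). Values are mean ± S.E.M.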

[4] = AUC (0 to infinity) in Swiss mouse at 100 mg/kg, po by LC-MS/MS analysis; type: ADME, organism-based; design: time infinity, dose 100 mg/kg, route oral; settings: plasma; how it was run: as §2
Mus musculus [5] = test: Antinociceptive activity in Swiss mouse assessed as inhibition of formaldehyde-induced nociceptive response in right hind paw at 100 to 150 mg/kg, po administered 1 hr followed by formaldehyde challenge measured 15 to 30 mins; type: functional, organism-based
How it was run: (§3)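 Female Swiss mice received vehicle (0.5% CMC, 4 ml/kg) or compound p.o. at 50–150 mg/kg, or at 3–30 mg/kg, 1 h before 20 µL of 0.92% formaldehyde s.c. into the dorsal right hindpaw. Paw-licking time was scored at 0–5 min (first phase) and 15–30 min (second phase). n = 9. Data: mean ± S.E.M., one-way ANOVA with Newman–Keuls.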

[6] = Cmax in Swiss mouse at 100 mg/kg, po by LC-MS/MS analysis; type: ADME, organism-based; design: dose 100 mg/kg, route oral; settings: in vivo; how it was run: as §2
[7] = Tmax in Swiss mouse at 100 mg/kg, po by LC-MS/MS analysis; type: ADME, organism-based; design: dose 100 mg/kg, route oral; settings: in vivo; how it was run: as §2
[8] = AUC (0 to t) in Swiss mouse at 100 mg/kg, po by LC-MS/MS analysis; type: ADME, organism-based; design: dose 100 mg/kg, route oral; settings: plasma; how it was run: as §2
Plasma [9] = test: Drug metabolism in Swiss mouse plasma assessed as nitrite level at 100 mg/kg, po measured after 0.25 to 3 hrs by Griess assay; type: ADME, organism-based; design: dose 100 mg/kg, route oral; settings: in vivo
How it was run: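 Female Swiss mice fasted 12 h received vehicle (0.5% CMC, 4 ml/kg) or compound at 100 mg/kg p.o. After ketamine/xylazine anesthesia at 15 min, 1 h and 3 h, blood was taken from the abdominal artery to avoid hemolysis. Heparinized plasma, stored at −70 °C, was mixed 1:1 with Griess reagent for 10 min at room temperature. A540 read against blank plasma; n = 7.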

Mus musculus [10] = test: Antinociceptive activity in Swiss mouse assessed as inhibition of formaldehyde-induced nociceptive response in right hind paw at 100 mg/kg, po administered 1 hr followed by formaldehyde challenge measured over 5 mins; type: functional, organism-based; design: dose 100 mg/kg; how it was run: as §3
Mus musculus [11] = test: Toxicity in Swiss mouse assessed as time spent on rotating rod at 150 mg/kg, po administered 1 hr prior to testing (reference value: 120 secs); type: organism-based; design: dose 150 mg/kg, route oral; settings: in vivo
How it was run: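 Female Swiss mice were trained on a rota-rod (14 rpm) over 3 days, with a 2 min cut-off. After baseline timing, they were dosed p.o. with vehicle (0.5% CMC, 4 ml/kg), compound at 150 mg/kg, or phenobarbital 40 mg/kg as positive control, and retested 1 h later. n = 9.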

Mus musculus [12] = test: Antinociceptive activity in Swiss mouse assessed as inhibition of formaldehyde-induced nociceptive response in right hind paw at 3 to 30 mg/kg, po administered 1 hr followed by formaldehyde challenge; type: functional, organism-based; how it was run: as §3
Plasma [13] = test: Drug metabolism in Swiss mouse plasma assessed as formation of nicotinamide at 100 mg/kg, po after 10 hrs by LC-MS/MS analysis; type: ADME, organism-based; design: dose 100 mg/kg, route oral; settings: in vivo
How it was run: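 Female Swiss mice fasted 12 h received 100 mg/kg p.o. in 0.5% CMC. Six mice per time point were sampled by decapitation from 5 min to 10 h, plus six untreated controls. Heparinized plasma stored at −70 °C. Nicotinamide measured by LC–MS/MS (C18, methanol/ammonium acetate–formic acid mobile phase).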

Mus musculus [14] = test: Antinociceptive activity in Swiss mouse assessed as inhibition of formaldehyde-induced nociceptive response in right hind paw at 100 mg/kg, po administered 1 hr followed by formaldehyde challenge measured for 15 to 30 mins; type: functional, organism-based; design: dose 100 mg/kg; how it was run: as §3
Mus musculus [15] = test: Antinociceptive activity in po dosed Swiss mouse assessed as inhibition of formaldehyde-induced nociceptive response in right hind paw administered 1 hr followed by formaldehyde challenge measured over 5 mins; type: functional, organism-based; how it was run: as §3
Mus musculus [16] = test: Antinociceptive activity in Swiss mouse assessed as inhibition of formaldehyde-induced nociceptive response in right hind paw at 150 mg/kg, po administered 1 hr followed by formaldehyde challenge measured over 5 mins; type: functional, organism-based; design: dose 150 mg/kg; how it was run: as §3
Mus musculus [17] = test: Antinociceptive activity in Swiss mouse assessed as inhibition of formaldehyde-induced nociceptive response in right hind paw at 150 mg/kg, po administered 1 hr followed by formaldehyde challenge measured 15 to 30 mins; type: functional, organism-based; design: dose 150 mg/kg; how it was run: as §3
Mus musculus [18] = test: Toxicity in Swiss mouse assessed as time spent on rotating rod at 40 mg/kg, po administered 1 hr prior to testing (reference value: 119 +/- 1 secs); type: organism-based; design: dose 40 mg/kg, route oral; settings: in vivo

O=C(NCCO)c1ccccn1
inhibition (Mus musculus [1]): inactive | inhibition (Mus musculus [2]): inactive

O=C(NCCO)c1ccncc1
inhibition (Mus musculus [1]): inactive | inhibition (Mus musculus [2]): inactive

O=C(NCCO[N+](=O)[O-])c1cccnc1 [NICORANDIL]
half-life [3]: 90 min | AUC(0-inf) [4]: 123 µg·h/mL | inhibition (Mus musculus [5]): Active | Cmax [6]: 42600 ng/mL | Tmax [7]: 40.2 min | AUC(0-t) [8]: 121 µg·h/mL | Drug metabolism (Plasma [9]): metabolite_detected | inhibition (Mus musculus [10]): Active | Time (Mus musculus [11]): 120 s | inhibition (Mus musculus [12]): inactive | Drug metabolism (Plasma [13]): metabolite_detected | inhibition (Mus musculus [14]): Active | inhibition (Mus musculus [15]): Dose-dependent effect

O=C(NCCO[N+](=O)[O-])c1ccncc1
half-life [3]: 45.6 min | AUC(0-inf) [4]: 160 µg·h/mL | inhibition (Mus musculus [5]): Active | Cmax [6]: 49400 ng/mL | Tmax [7]: 52.8 min | AUC(0-t) [8]: 160 µg·h/mL | Drug metabolism (Plasma [9]): metabolite_detected | inhibition (Mus musculus [10]): Active | Time (Mus musculus [11]): 120 s | Drug metabolism (Plasma [13]): metabolite_detected | inhibition (Mus musculus [14]): Active

O=C(NCCO[N+](=O)[O-])c1ccccn1
inhibition (Mus musculus [16]): Active | half-life [3]: 66 min | AUC(0-inf) [4]: 10.1 µg·h/mL | Cmax [6]: 30800 ng/mL | Tmax [7]: 6.6 min | AUC(0-t) [8]: 10.1 µg·h/mL | inhibition (Mus musculus [1]): inactive | inhibition (Mus musculus [2]): inactive | Drug metabolism (Plasma [9]): metabolite_notdetected | inhibition (Mus musculus [10]): Active | Time (Mus musculus [11]): 120 s | inhibition (Mus musculus [17]): Active | Drug metabolism (Plasma [13]): metabolite_detected | inhibition (Mus musculus [14]): Active

CCC1(c2ccccc2)C(=O)NC(=O)NC1=O [PHENOBARBITAL]
Time (Mus musculus [18]): 26 s

O=C(NCCO)c1cccnc1
inhibition (Mus musculus [1]): inactive | inhibition (Mus musculus [2]): inactive
